Assay [1] has as its target T1, Proteasome Macropain subunit MB1 (Homo sapiens) (UniProt P28074).
T1 sequence (whole entry): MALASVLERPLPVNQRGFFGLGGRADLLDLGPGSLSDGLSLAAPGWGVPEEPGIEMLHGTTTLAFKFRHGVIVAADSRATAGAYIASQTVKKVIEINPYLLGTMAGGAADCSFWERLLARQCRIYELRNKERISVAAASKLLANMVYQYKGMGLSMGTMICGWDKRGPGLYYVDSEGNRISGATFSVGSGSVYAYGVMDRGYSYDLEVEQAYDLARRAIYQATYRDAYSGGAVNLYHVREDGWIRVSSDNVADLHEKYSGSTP
Description: (§1) Inhibition of catalytic activity of constitutive proteasome 20s subunit beta5 in human Raji cells incubated for 1 hr by BODIPY(TMR)-NC-005-VS probe based competitive activity based protein profiling assay. Type of assay: cell-based.

The target of assay [2] is T2, Proteasome Macropain subunit MB1 (Homo sapiens, UniProt P28074).
T2 sequence (P28074 whole entry): T1 sequence (whole entry)
Described as §1. Type of assay: cell-based.

In assay [3] the target is Proteasome Macropain subunit (Homo sapiens) (UniProt P49721). The experiment in a line: Inhibition of catalytic activity of constitutive proteasome 20s subunit beta2 in human Raji cells incubated for 1 hr by BODIPY(FL)-LU-112 probe based competitive activity based protein profiling assay. Type of assay: cell-based.
In assay [4] the target is T3, Proteasome component C5 (Homo sapiens) (UniProt P20618).
T3 sequence (whole entry): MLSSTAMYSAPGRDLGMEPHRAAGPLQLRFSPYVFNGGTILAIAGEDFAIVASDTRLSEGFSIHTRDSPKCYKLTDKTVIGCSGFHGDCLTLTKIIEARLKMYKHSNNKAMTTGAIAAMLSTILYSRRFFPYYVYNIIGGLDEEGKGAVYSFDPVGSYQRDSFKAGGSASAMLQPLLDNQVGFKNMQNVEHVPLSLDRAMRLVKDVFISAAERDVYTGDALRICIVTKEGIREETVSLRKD
The experiment in a line: Inhibition of catalytic activity of constitutive proteasome 20s subunit beta1 in human Raji cells incubated for 1 hr by Cy5-NC-001 probe based competitive activity based protein profiling assay. Format: cell-based.

Assay [5] deals with Proteasome subunit beta type-9 (β1i, LMP2) (Homo sapiens) (UniProt P28065). Description: Inhibition of catalytic activity of immunoproteasome 20s subunit beta1 in human Raji cells incubated for 1 hr by Cy5-NC-001 probe based competitive activity based protein profiling assay.
Assay [6] concerns the target Proteasome subunit beta type-8 (β5i, LMP7) (Homo sapiens) (UniProt P28062). Description: Inhibition of catalytic activity of immunoproteasome 20s subunit beta5 in human Raji cells incubated for 1 hr by BODIPY(TMR)-NC-005-VS probe based competitive activity based protein profiling assay.
A further assay is filed under the species Homo sapiens. The experiment in a line: Selectivity ratio of IC50 for immunoproteasome 20s subunit beta5 in human Raji cells to IC50 for constitutive proteasome 20s subunit beta5 in human Raji cells. Type of assay: cell-based. In a few lines:
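Initial screen in Raji cell extracts. Inhibitor at 0.01, 0.1, 1.0 and 10.0 µM final for 1 h at 37 °C, then ABP cocktail 1 h. In-gel fluorescence of β5c/β5i bands normalized to mock-treated extract, giving residual activity. Run once. IC50s from this screen feed the β5i/β5c ratio.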

In assay [7] the target is T2, Proteasome Macropain subunit MB1. Description: (§2) Inhibition of catalytic activity of constitutive proteasome 20s subunit beta5 in human RPMI8226 cells incubated for 1 hr by BODIPY(TMR)-NC-005-VS probe based competitive activity based protein profiling assay. Format: cell-based. In a few lines:
(§3)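 Live RPMI-8226 cells ((5-8)x10⁵ cells/mL; RPMI-1640, 10% FCS, GlutaMAX, pen/strep, 5% CO₂) exposed to inhibitor 1 h at 37 °C. Cells washed with PBS and lysed in digitonin/ATP buffer on ice 1 h. Lysates then labelled 1 h with the ABP cocktail and run on SDS-PAGE. In-gel fluorescence bands were normalized to mock and corrected for loading by Coomassie. IC50 from mean of three independent experiments.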

Assay [8] addresses T1, Proteasome Macropain subunit MB1 (Homo sapiens). Description: Inhibition of catalytic activity of immunoproteasome 20s subunit beta5/constitutive 20s subunit beta5 in human AMO1 cells assessed as accumulation of ubiquitinated-GFP at 100 uM after 1 hr by FACS analysis. Format: cell-based. In a few lines:
(§4)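 AMO-1 myeloma clone stably expressing Ub-G76V-GFP (G418-selected). 5x10⁵ cells pulsed 1 h at 37 °C with inhibitor, washed with PBS, then chased 12 h in inhibitor-free medium (37 °C, 5% CO₂). GFP median fluorescence intensity read by flow cytometry in FITC channel.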
A general note: Flow cytometry measures light scatter and fluorescence of single cells or particles in a stream.

The target is the same in assay [9]. The description is as §2. Format: cell-based. In a few lines: as §3
Assay [10] has as its target Proteasome Macropain subunit (Homo sapiens) (UniProt P49721). The experiment in a line: Inhibition of catalytic activity of constitutive proteasome 20s subunit beta2 in human RPMI8226 cells incubated for 1 hr by BODIPY(FL)-LU-112 probe based competitive activity based protein profiling assay. Format: cell-based. In short, it runs like this:
as §3

In assay [11] the target is T3, Proteasome component C5 (Homo sapiens). Description: Inhibition of catalytic activity of constitutive proteasome 20s subunit beta1 in human RPMI8226 cells incubated for 1 hr by Cy5-NC-001 probe based competitive activity based protein profiling assay. Format: cell-based. In short, it runs like this: as §3
Assay [12] deals with Proteasome subunit beta type-9 (β1i, LMP2) (Homo sapiens) (UniProt P28065). The experiment in a line: Inhibition of catalytic activity of immunoproteasome 20s subunit beta1 in human RPMI8226 cells incubated for 1 hr by Cy5-NC-001 probe based competitive activity based protein profiling assay.
Assay [13] concerns the target Proteasome subunit beta type-8 (β5i, LMP7) (Homo sapiens) (UniProt P28062). The experiment in a line: Inhibition of catalytic activity of immunoproteasome 20s subunit beta5 in human RPMI8226 cells incubated for 1 hr by BODIPY(TMR)-NC-005-VS probe based competitive activity based protein profiling assay.
The target of assay [14] is T1, Proteasome Macropain subunit MB1 (Homo sapiens). Description: Inhibition of catalytic activity of immunoproteasome 20s subunit beta5/constitutive 20s subunit beta5 in human AMO1 cells assessed as accumulation of ubiquitinated-GFP at 3 uM after 1 hr by FACS analysis. Type of assay: cell-based. In a few lines:
as §4

The source made the active and inactive calls. The calls are words filed in the database; no cut-off is given here.

As a reminder, the IC50 is the concentration that gives 50% inhibition. High values mean weaker potency in that assay, low ones greater potency in that assay. Consider `CC(C)C[C@H](NC(=O)[C@H](Cc1ccccc1)NC(=O)[C@H](CC1CCC(C)CC1)NC(=O)[C@H](Cc1ccccc1)N=[N+]=[N-])C(=O)[C@@]1(C)CO1` (stereo not given in full), for which the pIC50(app) in [1] is 8.7; in assay [3], 7.34; in assay [4], less than 4; in assay [5] it was less than 4; in assay [6], 7.96. This compound also came in with an IC50 in [2] of 2 nM.

With `COC1CCC(C[C@H](NC(=O)[C@H](Cc2ccccc2)N=[N+]=[N-])C(=O)N[C@@H](Cc2ccccc2)C(=O)N[C@@H](CC(C)C)C(=O)[C@@]2(C)CO2)CC1` (stereo not given in full), the pIC50(app) in assay [1] was 8.68; in [3] it was 7.18; in [4], less than 4; in assay [5], 6.05; in [6], 7.67. This compound also yielded a half-maximal inhibitory concentration (IC50) in assay [2] of 2.1 nM.

With `COc1ccc(C[C@H](NC(=O)[C@H](Cc2ccccc2)N=[N+]=[N-])C(=O)N[C@@H](Cc2ccccc2)C(=O)N[C@@H](CC(C)C)C(=O)[C@@]2(C)CO2)cc1`, the pIC50(app) in assay [1] was 8.68; in assay [3], 6.95; in [4], 6.75; in [5], 6.88; in assay [6] it was 8.11. In assay [2], this compound had an IC50 of 2.1 nM.

`CC(C)C[C@H](NC(=O)CN1CCOCC1)C(=O)N[C@@H](C[C@H]1CC[C@H](C2CCCCC2)CC1)C(=O)N[C@@H](Cc1ccccc1)C(=O)N[C@@H](C)C(=O)[C@@]1(C)CO1`: the Ratio IC50 in the assay filed under Homo sapiens was 814. Besides, the IC50 in [2] was found to be 28 nM; in [7], 274 nM. Further, in assay [8], the inhibition entry is “Active”.

Regarding `CC(C)C[C@H](NC(=O)[C@H](Cc1ccccc1)NC(=O)[C@H](CCc1ccccc1)NC(=O)[C@H](Cc1ccccc1)N=[N+]=[N-])C(=O)[C@@]1(C)CO1`, the pIC50(app) in assay [1] was 8.53; in assay [3] it was 7.22; in assay [4] it was less than 4; in assay [5], 6.79; in assay [6], 8.29. The same compound had a half-maximal inhibitory concentration (IC50) in [2] of 3 nM.

In the case of `C[C@H](NC(=O)[C@H](Cc1ccccc1)NC(=O)[C@H](C[C@H]1CC[C@H](C2CCCCC2)CC1)NC(=O)[C@H](Cc1ccccc1)N=[N+]=[N-])C(=O)[C@@]1(C)CO1`, the IC50 in assay [2] came out at 4.9 nM. Besides, the inhibition result in assay [9], in assay [10], in assay [11], in assay [12] and in assay [13] was “inactive” in each case.

`COc1ccc(C[C@H](NC(=O)Cc2ccc3ccccc3c2)C(=O)N[C@@H](Cc2ccccc2)C(=O)N[C@@H](CC(C)C)C(=O)[C@@]2(C)CO2)cc1`: the inhibition result in assay [14] was “Active”.

Values taken from ChEMBL document CHEMBL4477237, “Structure-Based Design of β5c Selective Inhibitors of Human Constitutive Proteasomes” (J Med Chem, 2016).
